# Assay outcomes as filed in PubChem.
# This is a sample that favours compounds with a hit; in the whole collection about 4.1% have one here.
# KCNK9 block – KCNK9 potassium channel inhibitors, primary screen, HEK293 cells, thallium flux; Potassium channel subfamily K member 9 (Homo sapiens), Q9NPC2; AID 488922, 2010; FluxOR thallium flux fluorescence; active compounds read low; B-score at 10 µM; hit rate 1.2% among 310,000;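 active = ratio B-score over 3 SD below the library mean, with starting fluorescence within 5 SD of its mean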;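 note: negative B-score means less thallium flux so channel inhibition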
# KCNQ1 act – potentiators or activators of KCNQ1 channel, primary screen, cell-based, thallium flux, high-throughput. hit rate 0.35% among 310,000. Potassium voltage-gated channel subfamily KQT member 1 (Homo sapiens), P51787. CHO-K1 KCNQ1, thallium flux FluxOR fluorescence; active compounds read high. B-score at 10 µM. AID 2648, 2010;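 active = fluorescence ratio B-score, a plate-corrected score, at least three library SD, with initial intensity B-score within 5 SD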
#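 Assay system: CHO-K1 cells stably expressing KCNQ1. Medium: assay buffer for compound exposure, DMSO matched across wells. Timing: 37 °C overnight plating, 90-min dark dye load, 20-min compound pretreatment. Signal: kinetic FluxOR fluorescence, 10 s baseline plus 110 s post-stimulus.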
# KCC2 mod – KCC2 cotransporter modulators, thallium flux, primary screen, cell-based, HEK293 KCC2, FluoZin-2 fluorescence, MLSMR; KCC2 cells, thallium flux FluoZin-2 fluorescence; B-score of Tl+ flux slope (higher = more flux/activation; lower = inhibition) at 10 µM; hit rate 2.2% among 190,000; AID 1456, 2008;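 active = thallium flux slope and its plate-corrected score both differing from the plate sample mean at a set confidence after two filtering rounds, in either direction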;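 note: slope of fluorescence scaled to starting intensity during 10 to 20 s after thallium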
# Target sequence (Q9H2X9 whole entry, looked up): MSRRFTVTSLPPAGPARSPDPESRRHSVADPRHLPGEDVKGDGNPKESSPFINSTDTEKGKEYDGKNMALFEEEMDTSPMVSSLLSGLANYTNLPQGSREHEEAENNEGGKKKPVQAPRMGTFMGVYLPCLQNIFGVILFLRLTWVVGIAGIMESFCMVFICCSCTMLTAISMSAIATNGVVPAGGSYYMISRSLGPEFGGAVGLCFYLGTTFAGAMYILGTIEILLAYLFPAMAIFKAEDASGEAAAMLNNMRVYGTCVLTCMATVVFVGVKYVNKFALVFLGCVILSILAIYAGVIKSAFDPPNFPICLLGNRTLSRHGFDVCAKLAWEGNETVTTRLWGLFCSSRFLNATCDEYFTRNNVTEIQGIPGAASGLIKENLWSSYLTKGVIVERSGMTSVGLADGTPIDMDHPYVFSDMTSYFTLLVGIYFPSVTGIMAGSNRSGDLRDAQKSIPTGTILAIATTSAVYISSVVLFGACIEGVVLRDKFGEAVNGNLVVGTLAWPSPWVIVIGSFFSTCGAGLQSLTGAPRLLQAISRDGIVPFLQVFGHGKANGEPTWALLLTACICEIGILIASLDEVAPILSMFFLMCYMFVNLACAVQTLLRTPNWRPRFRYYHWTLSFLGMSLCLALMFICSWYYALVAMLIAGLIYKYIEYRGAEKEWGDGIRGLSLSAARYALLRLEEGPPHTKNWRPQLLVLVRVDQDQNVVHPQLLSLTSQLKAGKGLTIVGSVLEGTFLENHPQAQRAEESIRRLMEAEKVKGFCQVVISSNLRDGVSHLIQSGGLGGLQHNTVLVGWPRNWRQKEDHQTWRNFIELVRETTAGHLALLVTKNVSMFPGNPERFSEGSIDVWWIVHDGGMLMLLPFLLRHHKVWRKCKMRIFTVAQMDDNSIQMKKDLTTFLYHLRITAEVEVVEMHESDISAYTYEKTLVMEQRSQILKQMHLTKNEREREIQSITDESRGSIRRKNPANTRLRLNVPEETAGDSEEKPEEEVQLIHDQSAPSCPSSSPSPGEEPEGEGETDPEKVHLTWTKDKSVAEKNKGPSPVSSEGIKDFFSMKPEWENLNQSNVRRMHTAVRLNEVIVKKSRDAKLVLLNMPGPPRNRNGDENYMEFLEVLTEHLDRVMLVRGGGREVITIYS
# hERG rescue – hERG rescue from dofetilide block, primary screen, cell-based, CHO-hERG, FluxOR thallium flux, dofetilide IC70; Voltage-gated inwardly rectifying potassium channel KCNH2 (Homo sapiens), Q12809; dofetilide IC70 present; hit rate 0.51% among 310,000; activation (rescue from dofetilide block), less the hit threshold, % at 10 µM;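 active = activation above the mean of controls blocked by dofetilide plus 5 SD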;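 note: thallium influx through hERG after potassium depolarization seen as dye fluorescence rise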
# KCNK3 inh – human KCNK3 channel inhibitors, primary screen, CHO cells, FluxOR thallium flux, B-score | hit rate 0.84% among 340,000 | AID 602410, 2012 | B-score at 10 µM | FluxOR fluorescence; active compounds read low | Potassium channel subfamily K member 3 (Homo sapiens), O14649;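 active = B-score under library mean minus 4 SD, starting fluorescence ratio at most library mean plus 5 SD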;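 note: more negative B-score means stronger inhibition of thallium flux through KCNK3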
# KCNQ1 inh – inhibitors of human KCNQ1 channel, primary screen, cell-based, thallium flux, high-throughput; Potassium voltage-gated channel subfamily KQT member 1 (Homo sapiens), P51787; CHO-K1 KCNQ1, FluxOR thallium flux fluorescence; active compounds read high; B-score at 10 µM; hit rate 1.3% among 310,000; AID 2642, 2010;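 active = compounds whose thallium flux B-score, printed positive for inhibition, exceeds three library SD while starting fluorescence stays within three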;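 note: channel opened by potassium depolarization with thallium stimulus after 20 min compound exposure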
# KCNK9 block conf – KCNK9 potassium channel inhibitors, confirmation, HEK293 cells, thallium flux, duplicate | FluxOR thallium flux fluorescence | hit rate 43% among 4,900 | AID 492992, 2010 | shares compounds with KCNK9 block | inhibition, % at 10 µM;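 active = thallium signal inhibited by more than 5 SD of the compound-free buffer control wells, on both duplicate plates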
# Kir2-1 spec – mouse Kir2.1 channel inhibition, confirmation, selectivity assay for KCNK9 modulator project, cell-based, HEK293, thallium flux; shares compounds with KCNK9 block; Kir2.1 cells, FluxOR thallium flux fluorescence; hit rate 4% among 4,900; inhibition, % at 10 µM; AID 492993, 2010;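 active = thallium signal drop more than 5 SD beyond the mean of the no-compound control wells, seen in both duplicate plates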;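 note: signal is fluorescence rise after thallium addition divided by baseline fluorescence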
# KCNK9 uninduced – thallium flux in non-induced HEK293 cells, confirmation, counter-screen for KCNK9 inhibitor project, cell-based, second counter screen, non-induced KCNK9-HEK293 | FluxOR thallium flux | shares compounds with KCNK9 block | inhibition, % at 10 µM | hit rate 40% among 4,900 | AID 492997, 2010;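 active = thallium signal drop beyond 5 SD of the untreated control mean, on both duplicate plates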
# A number is an active result; – = inactive; · = not tested or not shown.
SMILES,KCNK9 block,KCNQ1 act,KCC2 mod,hERG rescue,KCNK3 inh,KCNQ1 inh,KCNK9 block conf,Kir2-1 spec,KCNK9 uninduced
Cc1ccc(OCCSc2nc3ccccc3n2CC(=O)O)cc1C,–,–,·,–,–,–,·,·,·
CCC(=O)C1CCCN(C(=O)CCc2nnc(-c3ccc(C(C)=O)s3)o2)C1 (stereo not drawn),–,–,·,–,–,–,·,·,·
CCN(N=Nc1cccc([N+](=O)[O-])c1)c1cccc([N+](=O)[O-])c1,-11,–,–,–,–,–,59%,–,40%
Cn1c(-c2ccc(Br)o2)nc2ccccc21,–,–,–,–,–,–,·,·,·
COC(=O)C1=C(C)OC(N)=C(C#N)C1c1c(C)nn(-c2ccccc2)c1Cl (stereo not drawn),-13,–,–,–,–,–,37%,–,–
Cc1c(C(=O)N2CCC[C@H]2CO)oc2c(F)cccc12,–,–,·,–,–,–,·,·,·
N#CC1(NC(=O)COC(=O)Cn2[nH]c(=O)c3ccccc3c2=O)CCCCC1,–,–,·,–,–,–,·,·,·
O=C(O)c1ccc(-c2nc(-c3ccc(Cl)cc3Cl)cs2)cc1,–,–,–,–,–,–,·,·,·
C/C(=N\N=c1/scc(C)n1Cc1ccco1)c1cccc([N+](=O)[O-])c1,-8.73,–,–,–,–,–,–,–,–
CCCn1nc(C(=O)NNC(=O)c2cccc(C)c2)c2ccccc2c1=O,·,·,·,·,–,·,·,·,·
Cc1cc(OCC(=O)NC2CC(C)(C)NC(C)(C)C2)c2c(C)c(C)c(=O)oc2c1,–,–,·,–,–,–,·,·,·
Cc1cccn2c(=O)nc(SCC(=O)c3ccccc3)nc12,–,–,·,–,–,–,·,·,·
Cn1c(N)c(C(=O)COC(=O)COc2ccccc2Cl)c(=O)n(C)c1=O,·,·,·,·,–,·,·,·,·
Cc1cc(C)c(C#N)c(SCC(=O)CC(=O)OC(C)C)n1,–,–,–,–,–,–,·,·,·
CCOc1ccc(CCNC(=O)Cc2ccc(NC3=NC4CS(=O)(=O)CC4S3)cc2)cc1OCC (stereo not drawn),–,–,·,–,–,–,·,·,·
Cc1nc2ccc(NS(=O)(=O)c3cccc([N+](=O)[O-])c3)cc2s1,·,·,·,·,–,·,·,·,·
C[C@H](NC(=O)c1nc[nH]c1C(=O)N[C@@H](CCCCNC(=O)OC(C)(C)C)C(=O)OC(C)(C)C)c1ccccc1,-11.2,–,–,–,–,–,–,–,29.0%
CC(C)C1(C(C)C)OC(=O)c2ccccc21,–,–,–,–,–,–,·,·,·
COc1ccc(C(=O)/C(=C/O)N=Nc2ccc(F)cc2)cc1,-12,–,–,–,–,–,–,–,–
Cc1ccc(N2CC(C(=O)Nc3nnc(SCCN4CCOCC4)s3)CC2=O)cc1 (stereo not drawn),–,–,·,–,–,–,·,·,·
CCn1c(C)cc(/C=C2/SC(=S)NC2=O)c1C,–,–,–,–,–,–,·,·,·
COc1ccc(C2Nc3ccccc3C(=O)N2Cc2ccco2)cc1COc1ccc(F)cc1 (stereo not drawn),-9.01,–,–,–,–,–,35.0%,–,36.0%
